This is a sample that favours compounds with a hit; in the whole collection about 2.7% have one here.
p97 ATPase inh – inhibitors of human p97 ATPase, primary screen, biochemical. Transitional endoplasmic reticulum ATPase (Homo sapiens), P55072. recombinant p97 ATPase, Kinase-Glo ATP luminescence, 3 h. inhibition, % at 8 µM. 0.42% of 220,000 active. AID 1481, 2009; in the data active means inhibition above about 15%;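 further: 0% = DMSO vehicle and 100% = wells lacking enzyme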
TNF death inh – inhibitors of TNF-alpha triggered necroptosis, primary screen, cell-based, Jurkat FADD-/-, single concentration; 0.068% of 220,000 active; activation (protection from cell death), % at 10 µM; Jurkat FADD-/- TNF necroptosis rescue, ATP luminescence, 24 h; 0 = TNF only, 100 = no-TNF cells;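 active means activation, meaning protection from cell death, of at least 50% relative to plate controls; inactive means activation below 50%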;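 further: necroptosis triggered by 40 ng/mL TNF-alpha added together with compound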
PfM18AAP inh-1 – PfM18AAP inhibitors, malaria aminopeptidase, primary screen, biochemical, QFRET, recombinant enzyme. H-Glu-NHMec fluorogenic cleavage. inhibition, % at 7.35 µM. 1.2% of 290,000 active. AID 1822, 2009;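 active means inhibition above the campaign mean inhibition over all tested compounds plus 3 SD, cut at about 28% in these data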;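 further: 0% = plate median of test compound wells and 100% = 2 mM ZnCl2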
Wee1 degr inh – Wee1 degradation inhibitors, primary screen, cell-based, HeLa, Wee1K328M-luciferase, luminescence. Wee1-like protein kinase (Homo sapiens), P30291. HeLa Luc-Wee1K328M stability; 100% = proteasome inhibitor MG132 effect. reporter increase, % at 5 µM. 1.2% of 220,000 active. AID 1321, 2008;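 active means activation above the mean of all tested compounds plus 3 SD, set per screening run, cut at about 8.8% in these data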;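 further: cells exposed to compound for 20 h before luminescence read; 0% = DMSO alone and 100% = MG132 at 30 µM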
Target sequence (P30291 whole entry K328M): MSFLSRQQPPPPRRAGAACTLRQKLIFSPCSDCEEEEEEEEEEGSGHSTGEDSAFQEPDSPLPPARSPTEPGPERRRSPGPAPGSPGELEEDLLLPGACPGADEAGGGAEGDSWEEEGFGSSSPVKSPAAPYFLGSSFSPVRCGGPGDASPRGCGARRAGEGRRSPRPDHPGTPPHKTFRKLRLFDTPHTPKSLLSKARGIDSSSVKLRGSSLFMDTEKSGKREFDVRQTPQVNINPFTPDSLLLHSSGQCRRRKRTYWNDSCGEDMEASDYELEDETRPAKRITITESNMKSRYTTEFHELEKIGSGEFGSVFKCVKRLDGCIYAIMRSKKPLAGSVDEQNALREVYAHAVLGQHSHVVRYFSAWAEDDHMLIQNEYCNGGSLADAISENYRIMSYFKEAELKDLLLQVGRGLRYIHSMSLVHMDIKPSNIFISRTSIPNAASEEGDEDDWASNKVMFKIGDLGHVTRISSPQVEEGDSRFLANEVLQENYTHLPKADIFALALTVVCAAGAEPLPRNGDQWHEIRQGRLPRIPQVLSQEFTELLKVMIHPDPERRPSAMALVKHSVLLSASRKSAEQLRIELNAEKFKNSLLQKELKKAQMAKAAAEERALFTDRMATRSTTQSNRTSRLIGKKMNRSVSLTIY
L929 necroptosis – inhibitors of zVAD-triggered necroptosis, primary screen, L929 cells; L929 zVAD necroptosis rescue, ATP luminescence, 24 h; with zVAD 60 µM; viability rescue, % at 10 µM; 0.38% of 220,000 active; AID 1377, 2008;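 active means activation, scaled between plate controls, above about 75%, limit read from the data; inactive means activation under that limit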;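 further: 0% = zVAD with DMSO and 100% = DMSO alone without zVAD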
RBBP9 inh – human RBBP9 inhibitors, primary screen, biochemical, fluorescence polarization, FP-Rh probe, HTS; inhibition, % at 7.94 µM; 0.2% of 220,000 active; Serine hydrolase RBBP9 (Homo sapiens), O75884; recombinant RBBP9;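 active means inhibition above the campaign mean of all tested compounds plus 3 SD, cut at about 14% in these data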;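 further: plate controls were DMSO wells with RBBP9 for no effect and wells lacking RBBP9 protein for full effect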
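Test system: recombinant human RBBP9; Timing: 30 min then 45 min, 25 °C; Detection: fluorescence polarization; Control set: RBBP9 with DMSO as uninhibited control, no-protein wells as full inhibition; Compound dosing: one concentration, 7.94 µM nominal, 0.794% DMSO; Probe or stimulus: FP-Rh activity-based probe, 375 nM before mixing.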
PfM18AAP inh-2 – PfM18AAP inhibitors, malaria aminopeptidase, confirmation, biochemical, QFRET, recombinant enzyme, triplicate; inhibition, % at 7.35 µM; 28% of 2,400 active; H-Glu-NHMec fluorogenic cleavage; shares compounds with PfM18AAP inh-1; AID 2170, 2009;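 active means mean inhibition over replicate wells above the hit cutoff set for the earlier primary screen, cut at about 29% in these data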;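 further: 0% = median of test compound wells and 100% = 2 mM ZnCl2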
CTSL1 confirm – cathepsin L1 inhibitors, retest, confirmation, counter-screen for PFM18AAP inhibitor project, biochemical, QFRET, triplicate | shares compounds with PfM18AAP inh-1 | purified cathepsin L1, Z-Leu-Arg-MCA fluorescence | inhibition, % at 5.96 µM | 2,400 tested, under 10 active;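 active means average inhibition across replicates above the hit cutoff set in the earlier primary screen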;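 further: 0% = median of test compound wells and 100% = Z-Phe-Ala-diazomethylketone 1 µM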
Active calls of the source: *; / = not tested or not shown.

SMILES	p97 ATPase inh	TNF death inh	PfM18AAP inh-1	Wee1 degr inh	L929 necroptosis	RBBP9 inh	PfM18AAP inh-2	CTSL1 confirm
Cc1nnc(N/N=C/c2ccc(Br)cc2)n1N	/	/	48.0*	/	/	/	-36.8	-5.5
Cc1ccc(C(O)c2ccc(-n3ccnc3)cc2)cc1 (centres undefined)	/	/	-2.1	/	/	/	/	/
COc1cc(/C=C2\SC(=S)N(C(C(=O)O)c3ccccc3)C2=O)ccc1O (centres undefined)	2.4	-1.4	22.5	-0.8	0.0	-105.5	/	/
CN(Cc1ccccc1)C(=O)c1ccc2c(c1)OCO2	0.5	6.0	-13.6	0.1	0.2	-0.8	/	/
COc1cc(OC)cc(C(=O)n2cnnc2N)c1	3.5	-0.4	53.3*	0.6	1.4	-5.0	48.8*	-0.3
O=C(NNc1ccc(C2CCCCC2)cc1)C(O)(c1ccccc1)c1cccs1 (centres undefined)	1.8	-7.6	1.7	-1.3	0.3	0.9	/	/
C/C(=N\NC(=O)c1cc(O)ccc1O)c1cccc(NC(=O)c2cccc(Cl)c2)c1	/	/	15.5	/	/	/	/	/
Cc1cc(=O)[nH]c(SCC(=O)c2ccc(O)c(O)c2)n1	/	/	67.7*	/	/	/	58.7*	-3.6
Cc1ccc(Oc2coc3cc(OC(=O)c4cccs4)ccc3c2=O)cc1	4.0	-5.7	-13.5	1.6	-0.2	-6.5	/	/
Cc1ccccc1NC(=O)COC(=O)C1(C)CC1(Cl)Cl (centres undefined)	7.8	1.0	2.8	1.1	0.3	-6.1	/	/
Nc1[nH]ncc1-c1ccc(F)cc1	1.1	-0.4	1.4	-1.2	0.3	1.9	/	/
CCOC(=O)c1c(CN(C)C)n(-c2ccc(C)cc2)c2cc(Br)c(O)cc12	-2.0	-1.9	37.6*	-1.5	0.0	2.7	-37.6	3.0
Cc1ccc(-c2nc(Nc3cccc(O)c3)c3ccccc3n2)cc1	/	/	-3.6	/	/	/	/	/
CCc1nnc(NC(=O)C2CC(=O)N(CCc3ccc(F)cc3)C2)s1 (centres undefined)	/	/	3.0	/	/	/	/	/
COc1ccc(/C=N/Nc2nnc(C)n2N)cc1OC(C)=O	/	/	33.9*	/	/	/	-39.2	1.2
COc1cc(C(c2c(C)[nH][nH]c2=O)c2c(C)[nH][nH]c2=O)cc([N+](=O)[O-])c1O	4.5	-1.3	26.8	4.1	2.0	-6.8	/	/
Cc1ccc(S(=O)(=O)N2CC=C(c3ccc(F)cc3)CC2)cc1	-3.9	3.5	75.8*	-2.2	0.4	-1.5	-52.9	-2.9
CCOC(=O)N1CCN(C(=O)c2c[nH]c3ccc(S(=O)(=O)N(C)c4ccc(OCC)cc4)cc3c2=O)CC1	/	/	3.2	/	/	/	/	/
O=c1c2ccccc2c(/C=N/c2ncn[nH]2)c(O)n1Cc1ccccc1	-6.1	2.7	54.1*	-0.4	1.9	-8.5	-20.6	1.6
CC(C)n1c(=O)[nH][nH]c1=S	6.1	0.7	56.8*	0.4	0.2	-7.3	36.0*	0.8
CCN1/C(=C/C(=O)c2ccco2)Sc2ccccc21	-4.8	-4.4	46.4*	0.1	0.4	-4.2	-12.2	2.1
COc1ccccc1C(=O)C1CCCN(C(=O)CCn2cnnn2)C1 (centres undefined)	3.7	0.8	-3.5	-1.5	0.1	-6.3	/	/
O=C(O)Cn1c2ccccc2c2n[nH]c(=S)nc21	/	/	47.1*	/	/	/	31.2*	2.8
O=c1ccn(Cc2ccc(F)cc2)c2ccnc(C(F)(F)F)c12	-4.3	1.5	4.2	0.8	0.1	-5.8	/	/
CCC(/C=C1\Sc2ccc(OC)cc2N1CCO)=C\c1sc2ccc(OC)cc2[n+]1CCO	-9.6	-9.1	33.8*	-3.8	-1.1	-82.4	-4.1	3.7
SMILES	p97 ATPase inh	TNF death inh	PfM18AAP inh-1	Wee1 degr inh	L929 necroptosis	RBBP9 inh	PfM18AAP inh-2	CTSL1 confirm
O=C(Cc1csc(N2CCOCC2)n1)N/N=C/c1ccc(O)c(O)c1O	6.6	-2.4	47.0*	1.0	2.7	-2.1	16.0	-2.8
Oc1cccc(/C=N/N=C/c2cccc(O)c2O)c1O	/	/	41.8*	/	/	/	7.1	-0.9
Cc1cccc(N=C(NO)c2nonc2N)c1	6.7	-11.5	33.4*	6.5	/	-4.7	12.5	-1.7
Cc1ccc(O)c(C=Nc2cc(C)ccc2O)c1	8.4	1.5	31.8*	2.2	-0.1	10.9	37.0*	-2.0
Cc1[nH]n(-c2ccc(F)cc2)c(=O)c1/C=N/c1sc2c(c1C#N)CCCC2	-6.8	-0.7	33.6*	1.7	1.0	-3.5	-56.1	3.4
O=C1OCC=C1NNC(=O)c1cccnc1	-2.5	-0.9	55.1*	0.9	0.8	-7.0	69.3*	-7.0
COc1cc(/C=C/C(=O)c2c(O)cc(C)oc2=O)cc(OC)c1O	-5.5	4.3	42.1*	1.3	5.0	-11.5	-16.1	-2.4
O=C(O)c1ccc(N/N=C/c2ccc(-c3ccc(Br)cc3)o2)cc1	/	/	7.3	/	/	/	/	/
COc1cc(C(c2c(C)[nH][nH]c2=O)c2c(C)[nH][nH]c2=O)cc(Br)c1OC	/	/	37.7*	/	/	/	16.3	-3.2
Fc1c(F)c(-n2nnc3ccccc32)c(F)c(F)c1Cl	/	/	1.7	/	/	/	/	/
Cc1cccc(NC(=O)CCS(=O)(=O)c2ccc3c(c2)NC(=O)CS3)n1	/	/	4.8	/	/	/	/	/
COc1ccc(C(C)=O)cc1CSc1nc2ccccc2c(=O)n1-c1ccccc1C	4.7	0.2	43.3*	-1.8	0.9	-6.6	-62.1	2.1
CC(C)(C)c1ccc(O)c(N=Cc2cc(Br)ccc2O)c1	3.4	-5.3	55.9*	-1.3	0.2	-4.6	88.4*	-2.9
O=C(NN1CC(C(=O)OCc2ccc(Cl)cc2Cl)CC1=O)c1ccccc1 (centres undefined)	/	/	-0.5	/	/	/	/	/
CN(C)CCN(C(=O)c1ccc(N2C(=O)CCC2=O)cc1)c1nc2cc3c(cc2s1)OCCO3	-0.3	0.5	0.1	-0.8	0.9	-3.0	/	/
COCc1nnc(NC(=O)CS(=O)(=O)c2ccc(C)cc2)s1	/	/	-15.3	/	/	/	/	/

High-throughput results: PubChem, several laboratories
